Here are results for 18 molecules from PubChem BioAssay.

Test [1] in a line: S. cerevisiae growth inhibition in permissive medium (OD615), pilot counter-assay for S. cerevisiae lifespan shortening project, permissive growth control (AID 705;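 active = growth inhibition above 25% in both replicates, a cutoff set 3 SD above the mean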). To be noted: OD615, 24 h, at 10 µM, stronger effect = higher value. The method, boiled down: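 Timing: 24 h exposure, 30 °C / Material: Saccharomyces cerevisiae strain carrying genetically modified DeaD replicative-lifespan system / Signal: OD at 615 nm / Compound: 10 µM single dose, 0.25% DMSO / Medium: SC raffinose/galactose permissive medium / Evaluation: reduction in yeast growth (OD615)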

Test [2] in a line: S. cerevisiae growth inhibition in restrictive medium, OD615, pilot screen, restrictive growth control, yeast lifespan reduction project (AID 706;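 active = growth inhibition above a set limit, 3 SD over mean compound inhibition, in both replicates, cut at about 43% in these data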;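 note: modified DeaD lifespan yeast strain shifted to restrictive glucose medium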). The conditions noted are these: OD615, 48 h, at 10 µM, stronger effect = higher value. The method, boiled down:
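System: Engineered S. cerevisiae DeaD strain | Detection: OD615 | Buffer or medium: CSMM-D glucose medium | Doses: 10 µM compound, 0.25% DMSO | Timing: 4 h pre-growth plus 48 h compound exposure, 30 °C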

A short description of test [3]: doxorubicin toxicity protection in MRP-1 cells – H69AR cells, CellTiter-Glo, duplicate, MRP-1 activator project, pilot screen (AID 807;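 active = viability increase at or above a cutoff of the median across tested compounds plus 3 SD, cut at about 8.5% in these data, passing the limit was not always enough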;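 note: compound pretreatment 18-22 h then 72 h combined with doxorubicin; 0% = doxorubicin alone and 100% = vehicle without doxorubicin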). The conditions noted are these: H69AR viability with doxorubicin, CellTiter-Glo luminescence; at 10 µM; stronger effect = higher value. For orientation: Cellular ATP, detected with luciferase, serves as a proxy for viable cell number.
The nature of test [4]: viability of HCT116 without oncogenic beta-catenin – human colon tumor cells, pilot screen (AID 823).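 Note: 0% = wells killed by 20 µM Hyamine and 100% = untreated DMSO cell wells.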 The conditions noted are these: HCT116 beta-catenin knockout viability, CellTiter-Glo, 60 h; at 10 µM; stronger effect = lower value.
A short description of test [5]: viability of PTEN-null HCT116 cells – cell-based, HCT116 clonal line, CellTiter-Glo, pilot screen (AID 824;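 active = viability at or below 27.92% in each of two runs, the all-compound median minus 4 SD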;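 note: 0% = 20 µM Hyamine control and 100% = vehicle cell control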). The conditions noted are these: HCT116 PTEN-deleted viability, 60 h, at 10 µM, stronger effect = lower value.
The nature of test [6]: RAM pathway blockade in budding yeast – dse1pr::URA3 reporter, 5-FOA selection, pilot screen (AID 869;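 active = inhibition over a set limit, the all-compound mean plus 3 SD, in both replicate runs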;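 note: 0% = DMSO wells with no growth and 100% = 10 µM 1-NA-PP1 with full growth; RAM network block rescues cells from 5-FOA so hits raise OD615 growth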). The conditions noted are these: S. cerevisiae dse1pr::URA3 5-FOA growth, OD615, 2 d; at 10 µM; stronger effect = higher value; strain carries analog-sensitive mutant Cbk1 kinase.
A short description of test [7]: RAM signaling pathway blockade in yeast – S. cerevisiae, Pdr1DBD-CYC8 efflux-inhibited sensitized strain, primary screen (AID 1298;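 active = RAM network inhibition above 8.4% in each of two replicates, 3 SD over the compound average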;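 note: 0% = DMSO untreated cells without growth and 100% = 10 µM 1-NA-PP1 full growth; higher means more yeast growth rescued from 5-FOA killing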). The conditions noted are these: S. cerevisiae cbk1-as DSE1-URA3 strain, 5-FOA growth OD615, 2 d; at 50 µM; stronger effect = higher value.

Unmarked numbers belong to inactive results. Inconclusive results are not listed. The source made the active and inactive calls.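 Rule for the calls, unless noted: active = cell viability at or below a set limit in both duplicate runs, the limit being the all-compound median minus 4 SD (cut at about 23% in these data, passing the limit was not always enough); inconclusive = no clear call, values can overlap the other calls; inactive = the rest.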

On to `CC(C)(Oc1ccc(Cl)cc1)C(=O)Nc1cccnc1`, for which the growth inhibition in test [1] was -4.86%; in test [2], -6.65%. The viability increase in test [3] is -3.43%. Moreover, the values for the viability in test [4] and in test [5] were 92.6% and 83.1%, respectively. Further, in test [6], the inhibition (commonly the drop in the measured response relative to a control, in per cent) is 0.405%. In addition, the RAM network inhibition in test [7] is 1.94%.

As to `COc1ccccc1C1C(C(N)=O)=C(C)Nc2nc(-c3ccc(Cl)cc3)nn21` (stereo unspecified), the growth inhibition is -5.66% in test [1] and 0.335% in test [2]. The viability increase in test [3] was -1.26%. Also, the viability (as a rule, a read-out of living cells in per cent, often relative to untreated cells) in test [4] was 95%; in test [5], 92.4%. In test [6], the inhibition was -0.455%. Further, in test [7], the RAM network inhibition was -1.72%.

`O=S(=O)(c1ccc(N2CC=C(c3ccccc3)CC2)nc1)N1CCCC1`: the values for the growth inhibition in test [1] and in test [2] were -6.39% and -12.5%, respectively. For the same molecule, the viability increase in test [3] was -7%. The viability in test [4] was 4.45% (active); in test [5] it was 3.3% (active). Moreover, in test [6], the inhibition is 2.18%. The RAM network inhibition in test [7] was 2.69%.

For the molecule `CC1=C(C)C(=O)N(CCC(=O)O)C1=O`, the growth inhibition in test [1] was -12.6%; in test [2], -20.3%. The viability increase in test [3] is -1.09%. Moreover, the results for the viability in test [4] and in test [5] were 95.3% and 93.8%, respectively. The inhibition in test [6] is 1.52%. Moreover, the RAM network inhibition in test [7] was 3.32%.

As for `CCOc1ccc(CCNC(=O)c2nnc(Cc3ccc(F)cc3)o2)cc1OCC`, the growth inhibition in test [1] is -5.33%; in test [2], 7.65%. Moreover, in test [3], the viability increase is -2.55%. For the same molecule, the viability is 103% in test [4] and 95.2% in test [5]. Besides, in test [6], the inhibition is 1.5%. Moreover, in test [7], the RAM network inhibition was 5.06%.

On to `Cc1cc(NC(=O)CSc2nc3c([nH]c4ccccc43)c(=O)n2-c2cccc(C(F)(F)F)c2)no1`, for which the growth inhibition is -8.72% in test [1] and -3.21% in test [2]. Besides, the viability increase in test [3] was -4.01%. Besides, the viability in test [4] is 75.1%; in test [5] it was 66.7%. For the same molecule, the inhibition in test [6] is 2.41%. Besides, in test [7], the RAM network inhibition is 1.08%.

Consider `Cc1cc(N2CCCc3ccccc32)n2ncnc2n1`, for which the growth inhibition was -2.53% in test [1] and -1.67% in test [2]. In addition, the viability increase in test [3] is -1.21%. The viability in test [4] is 97.9%; in test [5] it was 105%. Further, the inhibition in test [6] was 0.97%. For the same molecule, the RAM network inhibition in test [7] was 0.93%.

As to `CCn1c2ccccc2c2nnc(SCN3C(=O)c4ccccc4C3=O)nc21`, the growth inhibition is -12.1% in test [1] and -1.02% in test [2]. For the same molecule, the viability increase in test [3] is -3.94%. Besides, the viability in test [4] is 98.5%; in test [5], 100%. Besides, in test [6], the inhibition is 2.71%. In addition, the RAM network inhibition in test [7] was 5.66%.

For `Cc1cc(C)nc(-n2nc(C)cc2NC(=O)CN2CCC(C)CC2)n1`, the figures for the growth inhibition in test [1] and in test [2] were -0.83% and 21.6%, respectively. For the same molecule, the viability increase in test [3] was -5.27%. Moreover, the results for the viability in test [4] and in test [5] were 75.3% and 85.5%, respectively. Moreover, the inhibition in test [6] was 1.01%. Besides, the RAM network inhibition in test [7] is 2.91%.

`O=C1CCC(C(=O)N(c2ccccc2)C2(C(=O)NC3CCCCC3)CCCCC2)N1` (stereo unspecified): the values for the growth inhibition in test [1] and in test [2] were 1.54% and 2.4%, respectively. In test [3], the viability increase was -0.07%. The viability was 94.3% in test [4] and 97.2% in test [5]. In addition, in test [6], the inhibition is 0.505%. In addition, the RAM network inhibition in test [7] was 1.6%.

As for `COC(=O)NCC(c1cccnc1)N1CCN(c2ccccc2F)CC1` (stereo unspecified), the growth inhibition in test [1] was -5.28%; in test [2], -1.77%. Further, the viability increase in test [3] is -0.18%. The viability was 95.6% in test [4] and 102% in test [5]. In test [6], the inhibition was 1.66%. In addition, the RAM network inhibition in test [7] is 1.57%.

Consider `Cc1c(NC(=O)c2ccc(F)cc2)c(=O)n(-c2ccccc2)n1C`, for which the figures for the growth inhibition in test [1] and in test [2] were -15.9% and -7.79%, respectively. The viability increase in test [3] is -2.08%. In addition, the viability in test [4] was 106%; in test [5], 96.6%. Moreover, the inhibition in test [6] is 1.34%. Also, in test [7], the RAM network inhibition is 1.21%.

Take `O=C(Nc1ccc2oc(-c3ccccc3)nc2c1)c1ccncc1`: the growth inhibition in test [1] was -2.31%; in test [2], -10.5%. In test [3], the viability increase was 2.36%. For the same molecule, the viability in test [4] is 79.7%; in test [5] it was 77.9%. The inhibition in test [6] is 0.165%. Besides, in test [7], the RAM network inhibition was 1.62%.

As to `COc1ccc(OC)c(CNC(=O)Cc2c(C(=O)O)[nH]c3ccccc23)c1`, the growth inhibition in test [1] was -7.09%; in test [2] it was -25%. Further, the viability increase in test [3] is -0.54%. The viability in test [4] is 104%; in test [5], 101%. For the same molecule, the inhibition in test [6] was -0.185%. Also, the RAM network inhibition in test [7] is 5.43%.

As to `CCCc1ccc(Oc2cn[nH]c2-c2ccc(O)cc2O)cc1`, the growth inhibition in test [1] is -16.3%; in test [2], -10.3%. Moreover, the viability increase in test [3] is -3.5%. In addition, the viability in test [4] is 82.4%; in test [5], 78.7%. For the same molecule, in test [6], the inhibition was 0.7%. Besides, the RAM network inhibition in test [7] is 2.88%.

`O=C(O)C1CCCN1S(=O)(=O)c1ccc(Cl)c(Cl)c1` (stereo unspecified): the figures for the growth inhibition in test [1] and in test [2] were -5.33% and -3.77%, respectively. Moreover, the viability increase in test [3] is -1.74%. Further, the viability in test [4] was 98.6%; in test [5], 106%. Besides, in test [6], the inhibition is -0.11%. Further, in test [7], the RAM network inhibition is 1.89%.

Regarding `O=C(O)CCc1n[nH]c(=S)[nH]c1=O`, the growth inhibition in test [1] was -5.76%; in test [2], -17.3%. Also, in test [3], the viability increase was -1.6%. Besides, the viability was 102% in test [4] and 106% in test [5]. Further, the inhibition in test [6] is 0.76%. In addition, the RAM network inhibition in test [7] is -0.69%.

Turning to `CC(C)(C)NC(=O)CSc1nccn1Cc1ccccc1`, the growth inhibition in test [1] is -11.7%; in test [2], -5.1%. In test [3], the viability increase was -1.52%. Further, the viability was 95.9% in test [4] and 93% in test [5]. In addition, the inhibition in test [6] was 1.66%. Further, the RAM network inhibition in test [7] was 4.82%.
